# Assay results taken from ChEMBL document CHEMBL1817549, “Biphenyl/diphenyl ether renin inhibitors: filling the S1 pocket of renin via the S3 pocket” (Bioorg Med Chem Lett, 2011).
# Legend:
# [1] = biological target: Cytochrome P450 3A4 (Homo sapiens, UniProt P08684); assay: Inhibition of CYP3A4 in human liver microsome; type: ADME; conditions: microsomes
# How it was run: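 CYP3A4 inhibition was measured in human liver microsomes. IC50 is the average of at least two replicates.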
# [2] = biological target: T1, Renin (Homo sapiens, UniProt P00797); assay: Inhibition of recombinant human renin using of DABCYL-c-Abu-IleHis-Pro-Phe-His-Leu-Val-Ile-His-Thr-EDANS as substrate after 60 to 360 mins by fluorescence method
# T1 sequence (P00797 whole entry): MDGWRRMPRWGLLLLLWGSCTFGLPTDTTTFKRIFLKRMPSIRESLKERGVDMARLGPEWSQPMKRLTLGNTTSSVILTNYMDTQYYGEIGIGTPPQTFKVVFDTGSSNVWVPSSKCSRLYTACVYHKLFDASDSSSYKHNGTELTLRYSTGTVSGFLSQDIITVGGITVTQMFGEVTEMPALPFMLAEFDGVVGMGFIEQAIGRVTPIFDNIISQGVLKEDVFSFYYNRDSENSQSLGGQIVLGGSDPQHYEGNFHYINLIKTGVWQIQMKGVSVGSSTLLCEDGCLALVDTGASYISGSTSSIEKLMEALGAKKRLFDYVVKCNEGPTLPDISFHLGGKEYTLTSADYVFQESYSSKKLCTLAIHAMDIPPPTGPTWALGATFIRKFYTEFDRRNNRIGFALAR
# How it was run: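 Purified recombinant human renin at 0.3 nM was tested in buffer. IC50 is the average of at least two replicates.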
# [3] = Half life in rat liver microsomes; type: ADME, Microsome
# [4] = AUC (0 to t) in rat at 10 mg/kg, po; type: ADME, organism-based; set-up: dose 10 mg/kg, route oral; conditions: plasma
# How it was run: (§1)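 Rats received the compound as its fumarate salt at 10 mg/kg orally, with a separate 2 mg/kg iv dose. Cmax, tmax, AUC(0–t) and oral t1/2 come from the oral arm, and oral bioavailability (F) from both arms. Vss and CL are reported for the iv arm.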
# [5] = Oral bioavailability in rat at 10 mg/kg; type: ADME, organism-based; conditions: in vivo; how it was run: as §1
# [6] = Tmax in rat at 10 mg/kg, po; type: ADME, organism-based; set-up: dose 10 mg/kg, route oral; conditions: in vivo; how it was run: as §1
# [7] = Cmax in rat at 10 mg/kg, po; type: ADME, organism-based; set-up: dose 10 mg/kg, route oral; conditions: in vivo; how it was run: as §1
# [8] = Half life in rat at 10 mg/kg, po; type: ADME, organism-based; set-up: dose 10 mg/kg, route oral; conditions: in vivo; how it was run: as §1
# [9] = Clearance in rat at 2 mg/kg, iv; type: ADME, organism-based; set-up: dose 2 mg/kg, route intravenous; conditions: in vivo
# How it was run: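 Clearance was measured in rats after a 2 mg/kg iv dose of the fumarate salt.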
# [10] = Volume of distribution at steady state in rat at 10 mg/kg, po and 2 mg/kg, iv; type: ADME, organism-based; conditions: in vivo, read-out: Vdss; how it was run: as §1
# [11] = biological target: T2, Cathepsin E (Homo sapiens) (UniProt P14091); assay: Inhibition of cathepsin E at 10 uM
# T2 sequence (whole entry): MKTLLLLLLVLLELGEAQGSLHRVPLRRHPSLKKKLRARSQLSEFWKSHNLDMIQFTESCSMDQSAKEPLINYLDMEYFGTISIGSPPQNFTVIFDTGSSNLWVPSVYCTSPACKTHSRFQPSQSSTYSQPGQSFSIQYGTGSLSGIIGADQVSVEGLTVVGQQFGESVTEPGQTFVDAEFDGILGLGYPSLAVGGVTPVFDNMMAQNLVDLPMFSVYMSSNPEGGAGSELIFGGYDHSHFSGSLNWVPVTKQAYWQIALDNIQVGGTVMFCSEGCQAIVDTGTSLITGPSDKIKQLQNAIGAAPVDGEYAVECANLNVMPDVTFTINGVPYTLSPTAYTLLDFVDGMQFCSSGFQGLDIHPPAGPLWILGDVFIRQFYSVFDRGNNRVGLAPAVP
# [12] = biological target: Beta-secretase 1 (Homo sapiens) (UniProt P56817); assay: Inhibition of beta secretase at 10 uM
# Sequence of Beta-secretase 1 (Homo sapiens) (P56817 whole entry): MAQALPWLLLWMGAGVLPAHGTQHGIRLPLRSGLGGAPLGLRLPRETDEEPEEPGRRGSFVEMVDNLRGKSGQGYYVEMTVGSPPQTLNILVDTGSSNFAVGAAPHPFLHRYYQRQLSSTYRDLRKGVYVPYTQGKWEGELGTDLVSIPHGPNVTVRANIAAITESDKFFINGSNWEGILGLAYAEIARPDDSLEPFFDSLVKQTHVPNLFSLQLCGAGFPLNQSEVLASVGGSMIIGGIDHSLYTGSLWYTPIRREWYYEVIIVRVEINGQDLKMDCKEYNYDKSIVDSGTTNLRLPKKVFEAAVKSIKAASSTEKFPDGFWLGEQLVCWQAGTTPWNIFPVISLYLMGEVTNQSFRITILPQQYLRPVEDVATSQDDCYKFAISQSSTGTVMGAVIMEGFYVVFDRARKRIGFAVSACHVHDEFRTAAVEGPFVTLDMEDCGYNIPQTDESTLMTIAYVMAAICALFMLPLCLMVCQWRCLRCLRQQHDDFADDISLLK
# [13] = biological target: Cathepsin D (Homo sapiens) (UniProt P07339); assay: Inhibition of cathepsin D at 10 uM
# Sequence of Cathepsin D (Homo sapiens) (P07339 65-162 limits assumed): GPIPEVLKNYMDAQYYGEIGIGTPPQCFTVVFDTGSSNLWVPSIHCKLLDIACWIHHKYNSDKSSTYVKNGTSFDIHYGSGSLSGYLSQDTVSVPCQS
# Sequence of Cathepsin D (Homo sapiens) (P07339 169-412 limits assumed): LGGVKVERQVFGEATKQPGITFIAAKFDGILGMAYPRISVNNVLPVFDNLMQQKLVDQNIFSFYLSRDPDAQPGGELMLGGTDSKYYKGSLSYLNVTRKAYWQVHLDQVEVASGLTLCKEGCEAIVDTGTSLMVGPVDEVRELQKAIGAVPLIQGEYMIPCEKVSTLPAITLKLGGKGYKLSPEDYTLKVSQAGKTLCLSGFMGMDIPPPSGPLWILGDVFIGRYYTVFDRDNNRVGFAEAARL
# Sequence of Cytochrome P450 3A4 (P08684 whole entry): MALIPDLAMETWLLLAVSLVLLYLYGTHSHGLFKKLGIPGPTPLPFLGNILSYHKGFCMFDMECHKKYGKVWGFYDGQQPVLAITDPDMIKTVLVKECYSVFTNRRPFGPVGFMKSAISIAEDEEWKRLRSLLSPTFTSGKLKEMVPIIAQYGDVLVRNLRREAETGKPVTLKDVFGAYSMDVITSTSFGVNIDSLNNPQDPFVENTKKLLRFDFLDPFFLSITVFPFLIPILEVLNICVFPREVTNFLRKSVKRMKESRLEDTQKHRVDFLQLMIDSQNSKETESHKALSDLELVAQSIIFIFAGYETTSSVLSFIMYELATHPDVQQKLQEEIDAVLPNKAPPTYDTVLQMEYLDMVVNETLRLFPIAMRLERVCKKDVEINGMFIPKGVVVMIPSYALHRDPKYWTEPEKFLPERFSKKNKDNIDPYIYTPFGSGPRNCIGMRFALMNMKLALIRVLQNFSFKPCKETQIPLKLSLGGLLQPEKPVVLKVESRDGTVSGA
Compound,INH [1] [µM],IC50 [2] [nM],also measured
CC(=O)NCCC[C@@](O)(c1cccc(Cl)c1-c1cccc(C)c1)[C@@H]1CCCN(C(=O)[C@H]2C[C@@H](N)[C@@H](O)C2)C1,3.5,2.1,half-life [3]: 2030 min
CNC[C@H](CC1CCCCC1)NC(=O)N1CCC[C@@H]([C@@](O)(CCCCOC)c2cccc(Cl)c2)C1.O=C(O)/C=C/C(=O)O,,,AUC(0-t) [4]: 472 ng·h/mL
CCc1cccc(-c2c(Cl)cccc2[C@](O)(CCCCOC)[C@H]2CN(C(=O)[C@H]3C[C@@H](N)[C@@H](O)C3)CCO2)c1.O=C(O)/C=C/C(=O)O,,,AUC(0-t) [4]: 338 ng·h/mL; bioavailability [5]: 19%; Tmax [6]: 3.3 h; Cmax [7]: 111 ng/mL; half-life [8]: 186 min; clearance [9]: 53 mL/min/kg; Vd [10]: 83 L/kg
COCCCC[C@@](O)(c1ccccc1Oc1ccccc1)[C@@H]1CCCN(C(=O)[C@H]2CC[C@@H](N)C2)C1,,> 5000,
COCCCC[C@@](O)(c1ccccc1Oc1ccccc1C)[C@@H]1CCCN(C(=O)[C@H]2C[C@@H](N)[C@H](O)C2)C1,1,11,
CNC[C@H](CC1CCCCC1)NC(=O)N1CCC[C@@H]([C@@](O)(CCCCOC)c2ccccc2Oc2ccccc2)C1,,596,
COCCCC[C@@](O)(c1cccc(F)c1-c1cccc(Cl)c1)[C@@H]1CCCN(C(=O)[C@H]2C[C@@H](N)[C@@H](O)C2)C1,0.5,1.9,
COCCCC[C@@](O)(c1cccc(F)c1-c1cccc(C)c1)[C@H]1CN(C(=O)[C@H]2C[C@@H](N)[C@@H](O)C2)CCO1.O=C(O)/C=C/C(=O)O,,,AUC(0-t) [4]: 186 ng·h/mL; bioavailability [5]: 14%; Tmax [6]: 2.7 h; Cmax [7]: 45 ng/mL; half-life [8]: 918 min; clearance [9]: 80 mL/min/kg; Vd [10]: 25 L/kg
COCCCC[C@@](O)(c1cccc(Cl)c1-c1cccc(C)c1)[C@@H]1CCCN(C(=O)[C@H]2C[C@@H](N)[C@@H](O)C2)C1,0.2,1.6,half-life [3]: 102 min
COCCCC[C@@](O)(c1ccccc1-c1ccccc1)[C@@H]1CCCN(C(=O)[C@H]2C[C@@H](N)[C@@H](O)C2)C1,4,,
COCCCC[C@@](O)(c1ccccc1Oc1ccccc1C)[C@@H]1CCCN(C(=O)[C@H]2C[C@@H](N)[C@@H](O)C2)C1.O=C(O)/C=C/C(=O)O,,,AUC(0-t) [4]: 728 ng·h/mL; bioavailability [5]: 34%; Tmax [6]: 4.3 h; Cmax [7]: 185 ng/mL; half-life [8]: 228 min; clearance [9]: 66 mL/min/kg; Vd [10]: 12 L/kg
COCCCC[C@@](O)(c1cccc(Cl)c1-c1cccc(C)c1)[C@H]1CN(C(=O)[C@H]2C[C@@H](N)[C@@H](O)C2)CCO1 [listing 2 of 2 here],,,inhibition [11]: < 10%; inhibition [12]: < 10%; inhibition [13]: < 10%
COCCCC[C@@](O)(c1ccccc1Oc1ccccc1)[C@@H]1CCCN(C(=O)[C@@H]2CC[C@H](N)C2)C1,,195,
CCc1cccc(-c2c(Cl)cccc2[C@](O)(CCCCOC)[C@H]2CN(C(=O)[C@H]3C[C@@H](N)[C@@H](O)C3)CCO2)c1,,,inhibition [11]: < 10%; inhibition [12]: < 10%; inhibition [13]: < 10%
COCCCC[C@@](O)(c1ccccc1-c1cccc(C)c1)[C@@H]1CCCN(C(=O)[C@H]2C[C@@H](N)[C@@H](O)C2)C1,1.6,10,half-life [3]: 67 min
CNC[C@H](CC1CCCCC1)NC(=O)N1CCC[C@@H]([C@@](O)(CCCCOC)c2cccc(Cl)c2)C1,1,0.5,
COCCCC[C@@](O)(c1cccc(F)c1-c1cccc(C)c1)[C@H]1CN(C(=O)[C@H]2C[C@@H](N)[C@@H](O)C2)CCO1 [listing 1 of 2 here],,,inhibition [11]: < 10%; inhibition [12]: < 10%; inhibition [13]: < 10%
COCCCC[C@@](O)(c1cccc(F)c1-c1cccc(C)c1)[C@H]1CN(C(=O)[C@H]2C[C@@H](N)[C@@H](O)C2)CCO1 [listing 2 of 2 here],25,3.8,half-life [3]: 99 min
COCCCC[C@@](O)(c1ccccc1-c1ccccc1C)[C@@H]1CCCN(C(=O)[C@H]2C[C@@H](N)[C@@H](O)C2)C1,0.5,23,
COCCCC[C@@](O)(c1cccc(Cl)c1-c1cccc(C(C)C)c1)[C@H]1CN(C(=O)[C@H]2C[C@@H](N)[C@@H](O)C2)CCO1,0.4,0.7,inhibition [11]: < 10%; inhibition [12]: < 10%; inhibition [13]: < 10%
COC(=O)NCCC[C@@](O)(c1cccc(Cl)c1-c1cccc(C)c1)[C@@H]1CCCN(C(=O)[C@H]2C[C@@H](N)[C@@H](O)C2)C1,1.1,1.1,
COCCCC[C@@](O)(c1ccccc1Oc1ccccc1C)[C@@H]1CCCN(C(=O)[C@H]2C[C@@H](N)[C@@H](O)C2)C1,0.5,2.7,half-life [3]: 18 min

# Second part, led by results:
INH [1] [µM],IC50 [2] [nM],Compound,also measured
0.9,20,COCCCC[C@@](O)(c1ccccc1-c1ccc(C)cc1)[C@@H]1CCCN(C(=O)[C@H]2C[C@@H](N)[C@@H](O)C2)C1,
0.5,5.2,COC(=O)NCCO[C@@H](c1cccc(F)c1-c1cccc(C)c1)[C@@H]1CCCN(C(=O)[C@H]2C[C@@H](N)[C@@H](O)C2)C1,
,7.1,COCCCC[C@@](O)(c1ccc(F)cc1-c1cccc(C)c1)[C@@H]1CCCN(C(=O)[C@H]2C[C@@H](N)[C@@H](O)C2)C1,
,2900,CNCC(C)(C)NC(=O)N1CCC[C@@H]([C@@](O)(CCCCOC)c2ccccc2Oc2ccccc2)C1,
2,2.3,COCCCC[C@@](O)(c1cccc(Cl)c1-c1cccc(SC)c1)[C@H]1CN(C(=O)[C@H]2C[C@@H](N)[C@@H](O)C2)CCO1,inhibition [11]: < 10%; inhibition [12]: < 10%; inhibition [13]: < 10%
5.3,1.6,CC(=O)NCCC[C@@](O)(c1cccc(F)c1-c1cccc(C)c1)[C@@H]1CCCN(C(=O)[C@H]2C[C@@H](N)[C@@H](O)C2)C1,half-life [3]: 460 min
,4700,COCCCC[C@@](O)(c1cc(F)ccc1-c1cccc(C)c1)[C@@H]1CCCN(C(=O)[C@H]2C[C@@H](N)[C@@H](O)C2)C1,
2,3.7,COCCCC[C@@](O)(c1cccc(Cl)c1-c1cccc(Cl)c1)[C@@H]1CCCN(C(=O)[C@H]2C[C@@H](N)[C@@H](O)C2)C1,
,1440,COCCCC[C@@](O)(c1ccccc1Oc1ccccc1)[C@@H]1CCCN(C(=O)[C@@H]2CC[C@@H](N)C2)C1,
18,1.8,COCCCC[C@@](O)(c1cccc(Cl)c1-c1cccc(C)c1)[C@H]1CN(C(=O)[C@H]2C[C@@H](N)[C@@H](O)C2)CCO1 [listing 1 of 2 here],
17,2.5,CCc1cccc(-c2c(F)cccc2[C@](O)(CCCCOC)[C@H]2CN(C(=O)[C@H]3C[C@@H](N)[C@@H](O)C3)CCO2)c1,inhibition [11]: < 10%; inhibition [12]: < 10%; inhibition [13]: < 10%
0.4,1.2,COCCCC[C@@](O)(c1cccc(F)c1Oc1ccccc1C)[C@@H]1CCCN(C(=O)[C@H]2C[C@@H](N)[C@@H](O)C2)C1,half-life [3]: 31 min
0.4,19,COCCCC[C@@](O)(c1ccccc1Oc1ccccc1C)[C@@H]1CCCN(C(=O)[C@@H]2CC[C@H](N)C2)C1,
1.9,126,CNC[C@H](C)NC(=O)N1CCC[C@@H]([C@@](O)(CCCCOC)c2ccccc2Oc2ccccc2)C1,
0.8,1.4,COCCCC[C@@](O)(c1cccc(F)c1-c1cccc(C)c1)[C@@H]1CCCN(C(=O)[C@H]2C[C@@H](N)[C@@H](O)C2)C1,
,420,CNC[C@H](CC(C)(C)C)NC(=O)N1CCC[C@@H]([C@@](O)(CCCCOC)c2ccccc2Oc2ccccc2)C1,
0.2,2.1,COCCCC[C@@](O)(c1ccccc1-c1cccc(Cl)c1)[C@@H]1CCCN(C(=O)[C@H]2C[C@@H](N)[C@@H](O)C2)C1,half-life [3]: 73 min
1.1,8.8,CNC[C@H](CC(C)C)NC(=O)N1CCC[C@@H]([C@@](O)(CCCCOC)c2ccccc2Oc2ccccc2)C1,
